The subject of data set [1] is Mus musculus. Description: Antiangiogenic activity in Matrigel plug angiogenic Balb/c mouse model assessed as impaired vascularization by measuring loss of red colour in VEGF-supplemented matrigel at 20 to 60 mg/kg, sc measured after 15 days. The format is functional, organism-based. The gist of the method: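 Balb/c nude mice (6–8 weeks), three groups, injected subcutaneously with 400 μL Matrigel alone or with VEGF (250 ng/mL) and/or compound; after 15 days plugs removed, weighed and photographed.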

In data set [2] the test system is HUVEC. Description: Antiangiogenic activity against VEGF-induced HUVEC assessed as inhibition of cell proliferation preincubated for 30 mins followed by VEGF addition measured after 24 hrs by MTT assay. Format: functional, cell-based. Conditions: Homo sapiens. The procedure, abridged: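 HUVECs seeded 24 h, starved 16 h in M200 with 2% FBS, pretreated 30 min with compound at 0.1, 1, 10, 20 or 40 μM, then stimulated with VEGF (25 ng/mL) for 24 h; viability read by MTT; IC50 determined.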

For data set [3], the system named is HUVEC. Description: Antiinvasive activity in HUVEC assessed as inhibition of VEGF-induced cell invasion at 5 uM after 6 hrs by crystal violet staining based transwell assay relative to control. Conditions: Homo sapiens. The format is functional. The procedure, abridged:
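Transwell: 1×10⁴ HUVECs in serum-free M200 in top chamber with vehicle or compound; bottom chamber M200 with 10% FBS; 6 h at 37°C; cells on membrane underside fixed in 4% paraformaldehyde, stained 0.1% crystal violet, imaged and counted.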

For data set [4], the system named is HUVEC. The data set can be described thus: Antiangiogenic activity in HUVEC assessed as inhibition of VEGF-induced capillary like tube formation at 2.5 uM preincubated with VEGF for 20 mins followed by compound addition measured after 6 hrs by matrigel based tube formation assay relative to control. Format: functional. The conditions noted are these: Homo sapiens. The gist of the method:
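Matrigel (100 μL) set 1 h at 37°C; 2×10⁴ HUVECs in M200 with 10% FBS added per well plus 10 ng/mL VEGF; compound added after 20 min; incubated 6 h at 37°C, then capillary-like structures photographed.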

In data set [5] the test system is Aorta. The data set can be described thus: Inhibition of VEGF-induced capillary sprouting in Sprague-Dawley rat aortic ring treated for every 3 days for 7 days measured on day 7 by inverted microscopy. Format: functional, tissue-based. The gist of the method: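 Aortas from anesthetized Sprague-Dawley rats cut into 1-mm rings and embedded in Matrigel for 1 h at 37°C. Rings starved 1 day, then cultured in opti-MEM with 2.5% FBS and 30 ng/mL VEGF plus compound. Treatment renewed every 3 days for 7 days. Sprouting imaged on day 7 by inverted microscopy.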

Data set [6] concerns HUVEC. The data set can be described thus: Cytotoxicity against HUVEC at 1 to 5 uM measured after 48 hrs. The format is cell-based. Conditions: human.
Data set [7] deals with HUVEC. The data set can be described thus: Induction of apoptosis in VEGF-stimulated HUVEC assessed as necrotic cells at 20 uM after 24 hrs by Annexin V-FITC/propidium iodide staining based flow cytometric analysis (reference value: 12.1%). The conditions noted are these: human. Format: cell-based. The procedure, abridged: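 HUVECs plated at 5×10^5 per well and treated 24 h with 1, 5, 10 or 20 μM. Detached and adherent cells were pooled, washed in ice-cold PBS and resuspended in fresh medium. 1×10^5 cells were stained with annexin-V-FITC in annexin-V buffer for 20 min in the dark, then PI (50 μg/mL) was added. Read-out by flow cytometry.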

In data set [8] the test system is HT-29. The data set can be described thus: Induction of apoptosis in human HT-29 cells assessed as early apoptotic cells at 1 uM after 24 hrs by Annexin V-FITC/propidium iodide staining based flow cytometric analysis (reference value: 1.9%). Format: cell-based. The conditions noted are these: ht-29, 24 h.
The nature of data set [9]: Induction of apoptosis in human HT-29 cells assessed as viable cells at 5 uM after 24 hrs by Annexin V-FITC/propidium iodide staining based flow cytometric analysis (reference value: 80.8 to 81.1%). The format is cell-based. The conditions noted are these: read-out: Activity.
Data set [10] concerns HT-29. The data set can be described thus: Induction of apoptosis in human HT-29 cells assessed as early apoptotic cells at 5 uM after 24 hrs by Annexin V-FITC/propidium iodide staining based flow cytometric analysis (reference value: 1.9 to 5.3%). Format: cell-based. Conditions: ht-29, 24 h.
A short description of data set [11]: Induction of apoptosis in human HT-29 cells assessed as viable cells at 20 uM after 24 hrs by Annexin V-FITC/propidium iodide staining based flow cytometric analysis (reference value: 80.8%). The format is cell-based. The conditions noted are these: read-out: Activity.
Data set [12] concerns HT-29. Description: Induction of apoptosis in human HT-29 cells assessed as early apoptotic cells at 20 uM after 24 hrs by Annexin V-FITC/propidium iodide staining based flow cytometric analysis (reference value: 1.9%). The format is cell-based. Conditions: ht-29, 24 h.
Data set [13] relates to HT-29. Description: Induction of apoptosis in human HT-29 cells assessed as necrotic cells at 20 uM after 24 hrs by Annexin V-FITC/propidium iodide staining based flow cytometric analysis (reference value: 3.9%). The format is cell-based. The conditions noted are these: ht-29, 24 h.
Data set [14] concerns HT-29. Description: Induction of apoptosis in human HT-29 cells assessed as necrotic cells at 5 uM after 48 hrs by Annexin V-FITC/propidium iodide staining based flow cytometric analysis (reference value: 1.3%). The format is cell-based. The conditions noted are these: ht-29, 48 h.
Data set [15] is described as follows: Induction of apoptosis in human HT-29 cells assessed as viable cells at 5 uM after 72 hrs by Annexin V-FITC/propidium iodide staining based flow cytometric analysis (reference value: 81.1%). Format: cell-based. The conditions noted are these: read-out: Activity.
For data set [16], the target named is Vascular endothelial growth factor receptor 2 (Homo sapiens) (UniProt P35968). Description: Inhibition of VEGFR2 in VEGF-stimulated HUVEC assessed as downregulation of Src phosphorylation at Tyr416 residue at 1 to 10 uM pre-incubated for 2 hrs followed by VEGF stimulation and measured after 15 mins by Western blot analysis. The format is cell-based.
The target is the same in data set [17]. Description: Inhibition of VEGFR2 (unknown origin) at 10 uM using myelin basic protein as substrate in presence of [gamma-33P]-ATP by scintillation counting analysis relative to control. The procedure, abridged: (§1)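 Radiometric kinase panel run by a contract lab. Kinase (5–10 mU) in 25 mM Tris pH 7.5, 0.02 mM EGTA, 0.66 mg/mL myelin basic protein, magnesium acetate and [γ-33P]-ATP (about 500 cpm/pmol). Started with Mg-ATP mix, 40 min at room temperature, stopped with 3% phosphoric acid. Spotted on P30 filters, washed in 75 mM phosphoric acid and methanol, scintillation counted. Mean ± SD of three independent experiments.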

Data set [18] addresses Mitogen-activated protein kinase 1 (Homo sapiens) (UniProt P28482). The data set can be described thus: Inhibition of ERK2 (unknown origin) at 10 uM using myelin basic protein as substrate in presence of [gamma-33P]-ATP by scintillation counting analysis relative to control. The gist of the method: as §1
The test system of data set [19] is HT-29. Description: Antitumor activity against human HT-29 cells xenografted in mouse assessed as reduction in tumour volume at 60 mg/kg, po administered every other day for 3 weeks and measured at 20 days post-treatment relative to control. The format is functional. Conditions: HT-29, po.
Data set [20] is described as follows: Toxicity in mouse xenografted with human HT-29 cells assessed as body weight at 20 to 60 mg/kg, po administered every other day for 3 weeks. The format is organism-based. The conditions noted are these: in vivo, 504 h. The gist of the method:
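HT29 cells implanted subcutaneously in the right flank of nude mice. At about 100 mm³, mice were randomized to vehicle (0.9% NaCl) or oral compound at 20, 40 and 60 mg/kg, with sunitinib at 40 mg/kg as reference. Body weight and tumor size recorded every other day.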

Data set [21] relates to HT-29. Description: Antiangiogenic activity against human HT-29 cells xenografted in mouse assessed as reduction in formation of new blood vessels in tumour at 20 to 60 mg/kg, po administered every other day for 3 weeks measured at 20 days post-treatment. The format is functional, organism-based.

The source made the active and inactive calls. The rule behind the calls is not given here.

Vascular endothelial growth factor receptor 2 (Homo sapiens), sequence (P35968 whole entry): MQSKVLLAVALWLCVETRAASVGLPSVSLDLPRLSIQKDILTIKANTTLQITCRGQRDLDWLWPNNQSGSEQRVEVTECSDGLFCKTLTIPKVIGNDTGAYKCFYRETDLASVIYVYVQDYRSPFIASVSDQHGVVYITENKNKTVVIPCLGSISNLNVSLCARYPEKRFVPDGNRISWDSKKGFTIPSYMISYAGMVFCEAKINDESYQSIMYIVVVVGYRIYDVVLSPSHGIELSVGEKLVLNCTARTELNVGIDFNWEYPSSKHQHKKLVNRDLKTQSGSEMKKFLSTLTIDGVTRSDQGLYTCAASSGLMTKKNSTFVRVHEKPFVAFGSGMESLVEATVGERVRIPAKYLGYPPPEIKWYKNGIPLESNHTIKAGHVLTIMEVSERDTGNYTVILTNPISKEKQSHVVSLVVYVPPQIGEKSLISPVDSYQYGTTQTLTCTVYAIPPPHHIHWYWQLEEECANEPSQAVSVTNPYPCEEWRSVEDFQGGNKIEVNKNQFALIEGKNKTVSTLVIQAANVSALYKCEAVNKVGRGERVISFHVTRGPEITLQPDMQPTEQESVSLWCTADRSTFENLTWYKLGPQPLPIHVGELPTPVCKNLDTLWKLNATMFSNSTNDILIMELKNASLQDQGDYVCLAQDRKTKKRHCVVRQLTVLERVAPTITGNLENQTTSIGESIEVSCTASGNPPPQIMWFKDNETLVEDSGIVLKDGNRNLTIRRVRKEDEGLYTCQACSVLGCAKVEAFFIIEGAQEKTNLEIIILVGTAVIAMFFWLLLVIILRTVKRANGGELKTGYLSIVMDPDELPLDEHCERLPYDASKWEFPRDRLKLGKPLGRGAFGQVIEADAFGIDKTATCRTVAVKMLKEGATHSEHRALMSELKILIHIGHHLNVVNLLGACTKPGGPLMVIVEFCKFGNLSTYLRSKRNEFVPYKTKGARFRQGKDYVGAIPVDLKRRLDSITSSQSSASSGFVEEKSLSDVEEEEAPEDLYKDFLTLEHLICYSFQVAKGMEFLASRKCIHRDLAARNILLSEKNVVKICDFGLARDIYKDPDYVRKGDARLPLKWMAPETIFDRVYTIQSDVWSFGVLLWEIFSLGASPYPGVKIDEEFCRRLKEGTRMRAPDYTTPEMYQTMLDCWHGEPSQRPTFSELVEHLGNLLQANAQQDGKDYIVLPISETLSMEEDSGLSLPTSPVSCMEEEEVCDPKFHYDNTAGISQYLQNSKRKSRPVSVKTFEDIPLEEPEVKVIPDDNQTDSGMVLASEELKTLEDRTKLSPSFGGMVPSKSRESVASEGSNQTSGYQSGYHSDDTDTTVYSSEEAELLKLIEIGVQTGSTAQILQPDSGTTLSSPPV
Mitogen-activated protein kinase 1 (Homo sapiens), sequence (P28482 whole entry): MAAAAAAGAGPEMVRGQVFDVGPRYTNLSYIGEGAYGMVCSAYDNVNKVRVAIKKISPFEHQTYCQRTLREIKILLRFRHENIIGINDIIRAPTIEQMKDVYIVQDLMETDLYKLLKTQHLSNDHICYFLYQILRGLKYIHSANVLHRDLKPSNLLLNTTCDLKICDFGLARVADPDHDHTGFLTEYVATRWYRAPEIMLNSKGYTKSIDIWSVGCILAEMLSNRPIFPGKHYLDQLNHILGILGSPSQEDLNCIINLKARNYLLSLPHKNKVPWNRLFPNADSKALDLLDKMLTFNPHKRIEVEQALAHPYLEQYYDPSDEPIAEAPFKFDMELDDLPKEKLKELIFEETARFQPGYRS

In the case of `COc1ccc(NC(=O)c2cccc(/C=C3\CC(=O)N(c4ccc(C)cc4)C3=O)c2)cc1`, the outcome in data set [1] was Active. Moreover, the IC50 in data set [2] turned out to be 8.56 µM. The inhibition at 5 µM in data set [3] amounted to 40%. In addition, the inhibition at 2.5 µM in data set [4] was 73%. Moreover, the inhibition result in data set [5] is “Dose-dependent effect”; in data set [17], 95.4%; in data set [18] it was 50 to 70%. For the same compound, the Activity entry in data set [6] is “Non-Toxic”; in data set [7] it was 5.6%; in data set [8], 1.3%; in data set [10], 1.2 to 5.4%; in [12], 1.7%; in [13], 2.3%. Further, the Activity is listed as 1.1% in data set [14] and “Non-Toxic” in [20]. Moreover, the viability at 24 h, 5 µM in data set [9] fell in the range of 75.8 to 77.9%. Besides, the viability at 24 h, 20 µM in data set [11] was 78.9%. The viability at 72 h, 5 µM in data set [15] was determined as 76.9%. In addition, the inhibition entry in [16] and in [21] was “Active” throughout. Besides, the inhibition in vivo at 60 mg/kg in data set [19] turned out to be 53.5%.

Source of the values: ChEMBL document CHEMBL4396917, “Synthesis and biological evaluation of novel benzylidene-succinimide derivatives as noncytotoxic antiangiogenic inhibitors with anticolorectal cancer activity in vivo” (Eur J Med Chem, 2019).
